We go through three compounds from ChEMBL document CHEMBL4811300, “Design, synthesis, and biological evaluation of novel bifunctional thyrointegrin antagonists for neuroblastoma” (Bioorg Med Chem, 2021).

Data set [1] is described as follows: Drug uptake in human SK-N-F1 cells at 10 uM measured upto 60 mins by LC-MS/MS analysis. Type of data set: ADME, cell-based. The conditions noted are these: sk-n-fi, 1 h. In short, it runs like this:
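SK-N-F1 cells (~1M) were exposed to compound at 10 uM per the figure legend; the methods text gives 1 µM. Incubation lasted 15, 30 and 60 min. Cells were washed with PBS, pelleted at 5,000g for 10 min, homogenized in acetonitrile and extracted. The residue was reconstituted in acetonitrile/water 80/20. Quantification was by LC-MS/MS (positive ESI MRM) against 1–1000 ng/mL standards.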

Data set [2] concerns SK-N-FI. In words: Antitumor activity against human SK-N-FI cells xenografted in Ncr nude mouse assessed as reduction of tumor weight at 3 mg/kg, sc dosed daily up to 20 days relative to control. Type of data set: functional. Set-up: scale not given: the % may be the effect or the level left. As to conditions: time day <=20; call rule not given here. In short, it runs like this:
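SK-N-F1 xenografts: 2 million cells per implant, 4 mice per group, with treatment starting once tumors reached 500 mm³. Dosing was 3 mg/kg s.c. once daily for 20 days (the methods say 21) against PBS vehicle control. Animals were sacrificed at study end, and tumors were excised and weighed.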
For orientation: Xenograft models place foreign cells or tissue in a host animal.

Data set [3] has as its system SK-N-FI. In words: Antitumor activity against human SK-N-FI cells xenografted in Ncr nude mouse assessed as increase in necrotic cells in tumor at 3 mg/kg, sc dosed daily up to 20 days by H and E staining based light microscopic analysis relative to control. Type of data set: functional. As to conditions: time day <=20. In outline: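 SK-N-F1 cells (2 million per implant) were grown in mice (4 per group) until tumors reached 500 mm³. Mice were then dosed at 3 mg/kg s.c. once daily for 20 days against PBS vehicle; the methods section states 21 days. Harvested tumors were fixed in 10% formalin for at least 48 h, paraffin-embedded, sectioned and H&E stained. Necrosis, fibrosis and debris area was scored microscopically at 4X, 10X and 40X.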

Regarding `CC(C)(C)OC(=O)NCc1ccc(OCCOCCOCCOCCOCCOCCOCCn2cc(COc3c(I)cc(Oc4c(I)cc(CC(=O)O)cc4I)cc3I)nn2)cc1`, in data set [1], the Drug uptake entry is reported as “Active”.

In the case of `N=C(N)NCc1cccc(I)c1` [IOBENGUANE], in data set [1], the Drug uptake result is on record as “Active”.

Consider `N=C(N)NCc1ccc(OCCOCCOCCOCCOCCOCCOCCOCCN2CCN(CCCOc3c(I)cc(Oc4c(I)cc(CC(=O)O)cc4I)cc3I)CC2)cc1`, for which the Activity in data set [2] stood at 90%; in data set [3], 98%.
